Source: PMC4000071 (Journal of Toxicologic Pathology, 2014)

Tests used:
[1] = target: 5-HT1B receptors in the rat cerebral cortex (Rattus norvegicus, UniProt P28564); assay: 5-HT1B receptor binding in rat cerebral cortex
adrenergic α1B receptor = target: T1, adrenergic α1B receptor (Homo sapiens, UniProt P35368); assay: secondary pharmacology screens, α1B; assay type: biochemical; details: 10 µM
T1 sequence (P35368 1-520): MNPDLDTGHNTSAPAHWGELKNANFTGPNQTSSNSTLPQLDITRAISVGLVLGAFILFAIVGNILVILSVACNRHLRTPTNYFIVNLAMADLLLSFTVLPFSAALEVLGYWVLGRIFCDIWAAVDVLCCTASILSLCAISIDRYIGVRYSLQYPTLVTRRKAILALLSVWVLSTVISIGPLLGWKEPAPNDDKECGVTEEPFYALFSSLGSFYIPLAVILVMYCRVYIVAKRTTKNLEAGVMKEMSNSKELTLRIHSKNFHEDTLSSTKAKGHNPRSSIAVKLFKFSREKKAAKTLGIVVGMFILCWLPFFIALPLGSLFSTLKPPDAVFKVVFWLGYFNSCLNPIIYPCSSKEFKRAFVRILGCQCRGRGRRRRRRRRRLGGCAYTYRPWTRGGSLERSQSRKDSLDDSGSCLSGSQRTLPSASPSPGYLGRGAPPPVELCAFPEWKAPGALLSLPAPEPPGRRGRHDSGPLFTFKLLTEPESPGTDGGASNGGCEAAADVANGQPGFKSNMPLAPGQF

dog pharmacokinetics = assay type: in vivo
phospholipidosis (PLD) = assay: in vitro PLD screen; assay type: cell-based; details: read-out: EC50 (phospholipogenic, in vitro); in vitro PLD screen; unpublished data
[2] = test system: mitochondrial oxidative phosphorylation; assay: mitochondrial oxidative phosphorylation inhibition; assay type: biochemical; details: unpublished data
rat [3] = assay: 14-day rat study; assay type: in vivo; details: 14-day study, unpublished data
[4] = 3-month toxicity study, toxicokinetics; assay type: in vivo, beagle dogs; details: 30 mg/kg/day
Outline: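 Dogs received 7, 15 or 30 mg/kg/day by oral gavage for 3 months. Serial blood was drawn on Days 1, 23, 56 and 91, pre-dose and from 0.5 to 24 h post-dose. One decedent was sampled on Day 86 before euthanasia. Plasma drug was measured and tmax, Cmax, AUC and t1/2 were derived.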

beagle dogs [5] = assay: 1-month toxicity study, in-life, clinical pathology and pathology; assay type: in vivo; details: dog
beagle dogs [6] = assay: 3-month toxicity study, in-life, clinical pathology and pathology; assay type: in vivo
Outline: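 Beagles aged 9 months received 0, 7, 15 or 30 mg/kg/day by oral gavage for 3 months in 0.1 M lactic acid (pH 3.0). Groups were 3/sex/dose, with 3/sex added for 5-week recovery in control and high dose. Neurologic examination was done. Clinical pathology: pretest, Weeks 6, 13, end of recovery. Full tissue list including dorsal root ganglia. Eyes/optic nerve fixed in Davidson's, sciatic nerve in Bouin's, others in formalin. Sections ~5 µm, H&E.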

dogs = assay: cardiovascular telemetry study in dogs; assay type: in vivo; details: dog
rat [7] = assay: rat 1- and 3-month repeat dose toxicity; assay type: in vivo
[8] = target: human 5-hydroxytryptamine 1B (serotonin, or 5-HT1B) receptor; details: antagonist; cited from earlier work
guinea pig = details: 0.6 µmol/kg. p.o.; cited from earlier work
[9] = 1-month, 47 mg/kg/day, 4 affected dogs
[10] = 1-month, 47 mg/kg/day, Week 2 until end of dosing
[11] = Female 15 mg/kg/day (N=3), 3 months
[12] = Female 15 mg/kg/day (N=3), 3 months, highest incidence shown
[13] = Female 30 mg/kg/day (N=2), after 5 weeks of recovery
[14] = Female 30 mg/kg/day (N=5), after 3 months of dosing
[15] = Male 7 mg/kg/day (N=3), 3 months, highest incidence shown
[16] = Male 15 mg/kg/day (N=3), 3 months
[17] = Male 15 mg/kg/day (N=3), 3 months, highest incidence shown
[18] = Male 30 mg/kg/day (N=3), 3 months
[19] = Male 30 mg/kg/day (N=3), 3 months, highest incidence shown
[20] = Male 30 mg/kg/day (N=3), after 5 weeks of recovery
[21] = Male 30 mg/kg/day (N=6), after 3 months of dosing
[22] = dog, 30 mg/kg/day 3 months then 5-week recovery
[23] = dog, 30 mg/kg/day males, Week 3 until end of dosing
[24] = dog, 30 mg/kg/day, after 3 months

5-HT1B receptors in the rat cerebral cortex, sequence (P28564 whole entry): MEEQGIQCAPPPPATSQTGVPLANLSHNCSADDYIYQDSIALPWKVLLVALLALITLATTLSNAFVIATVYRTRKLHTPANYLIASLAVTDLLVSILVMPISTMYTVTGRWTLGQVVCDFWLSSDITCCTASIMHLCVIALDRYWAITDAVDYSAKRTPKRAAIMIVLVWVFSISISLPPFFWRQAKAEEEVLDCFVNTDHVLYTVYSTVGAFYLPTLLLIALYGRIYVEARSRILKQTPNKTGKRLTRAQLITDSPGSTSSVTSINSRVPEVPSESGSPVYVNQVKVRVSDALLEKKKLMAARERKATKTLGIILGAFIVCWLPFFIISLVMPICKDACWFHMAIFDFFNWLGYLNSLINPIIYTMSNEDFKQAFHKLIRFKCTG

## COc1cc2c(c(N3CCN(C)CC3)c1)O[C@@H](C(=O)Nc1ccc(N3CCOCC3)cc1)CC2 [AZD3783, (2R)-6-methoxy-8-(4-methylpiperazin-1-yl)-N-(4-morpholin-4-ylphenyl) chromane-2-carboxamide]
[1]; rat cerebral cortex
  Ki: 51 nM
[1]; rat vs guinea pig or human
  affinity lower than for the guinea pig or human 5-HT1B receptors: approximately 4 fold
Adrenergic α1B receptor
  activity at adrenergic α1B receptor: antagonist
Dog pharmacokinetics
  steady state volume of distribution: 4.3 L/kg
Dog pharmacokinetics; after IV dosing
  plasma clearance: 18 mL/min/kg
Dog pharmacokinetics; oral dosing
  F (oral): 58%
Phospholipidosis (PLD)
  EC50: 164000 nM
[2]
  inhibition of mitochondrial oxidative phosphorylation: not a direct inhibitor
Rat [3]
  PLD in tissues: dose-dependent PLD in a limited number of tissues
[4]; decedent female, prior to euthanasia on Day 86
  plasma concentration: 17 µM
[4]; dog, 3-month study
  exposure relative to predicted therapeutic exposure: 350 fold
Beagle dogs [5]; 1-month
  ECG: no treatment-related effect on ECG
Beagle dogs [5]; 1-month, 2.3 mg/kg/day
  pathological findings in spinal cord or any CNS tissues: no pathological findings
Beagle dogs [5]; 1-month, 14 mg/kg/day
  pathological findings in spinal cord or any CNS tissues: no pathological findings
Beagle dogs [5]; 1-month, 47 mg/kg/day
  dogs with mild to marked increases in liver enzymes (incidence): 4 of 12
  electron microscopy of liver and gallbladder: lamellar bodies consistent with PLD
  liver microscopic findings: inflammatory cell infiltration, degenerative and necrotic changes in the centrilobular region and moderate pigments in histiocytes
  lymphoid tissues microscopic findings: increased incidence and severity of lymphocytolysis
Beagle dogs [5]; [9]
  ALT increase in affected dogs: up to 17 fold vs. pretest
  Aspartate aminotransferase (AST) increase in affected dogs: up to 7 fold vs. pretest
  GLDH increase in affected dogs: up to 37 fold vs. pretest
Beagle dogs [5]; [10]
  alanine aminotransferase (ALT) group mean elevation: approximately 3 fold
  glutamate dehydrogenase (GLDH) group mean elevation: ~7 fold
Beagle dogs [5]; 1-month, 2.3, 14, 47 mg/kg/day
  mortality: All animals survived to scheduled necropsy
Beagle dogs [5]; 1-month, all doses
  ophthalmology observations: No treatment-related observations were seen in the eyes of any dog
Beagle dogs [5]; 1-month, females, 47 mg/kg/day
  platelet counts increase: 24–52%
Beagle dogs [5]; 1-month, males, 47 mg/kg/day
  platelet counts increase: 10–15%
Beagle dogs [5]; recovery animals previously dosed at 47 mg/kg/day
  pathological findings in spinal cord or any CNS tissues: no pathological findings
Beagle dogs [6]; Female 7 mg/kg/day (N=3), 3 months, highest incidence shown
  D.R. ganglion: cerv., thoracic, lumbar: Vacuolation; ganglion cell (incidence): 2
Beagle dogs [6]; Female 7 mg/kg/day (N=3), after 3 months of dosing
  Ophthalmologic finding: Normal (number of dogs): 3
Beagle dogs [6]; [11]
  Brain: Degeneration/necrosis; neuronal (incidence): 1
  Brain: Degeneration: nerve fiber (incidence): 1
  Brain: Gliosis (incidence): 1
  Brain: Vacuolation: neuronal (incidence): 2
Beagle dogs [6]; [12]
  D.R. ganglion: cerv., thoracic, lumbar: Inflammation (incidence): 2
  D.R. ganglion: cerv., thoracic, lumbar: Vacuolation; ganglion cell (incidence): 3
Beagle dogs [6]; Female 15 mg/kg/day (N=3), after 3 months of dosing
  Ophthalmologic finding: Normal (number of dogs): 3
Beagle dogs [6]; [13]
  Ophthalmologic finding: Chorioretinal scar (number of dogs): 1
  Ophthalmologic finding: Normal (number of dogs): 1
  Ophthalmologic finding: Retinal detachment (number of dogs): 1
Beagle dogs [6]; [14]
  Ophthalmologic finding: Normal (number of dogs): 2
  Ophthalmologic finding: Retinal detachment (number of dogs): 2
  Ophthalmologic finding: Retinal hemorrhage (number of dogs): 2
  Ophthalmologic finding: Vitreal hemorrhage (number of dogs): 1
Beagle dogs [6]; [15]
  D.R. ganglion: cerv., thoracic, lumbar: Inflammation (incidence): 1
  D.R. ganglion: cerv., thoracic, lumbar: Vacuolation; ganglion cell (incidence): 1
Beagle dogs [6]; Male 7 mg/kg/day (N=3), after 3 months of dosing
  Ophthalmologic finding: Normal (number of dogs): 3
Beagle dogs [6]; [16]
  Brain: Degeneration: nerve fiber (incidence): 1
  Brain: Vacuolation: neuronal (incidence): 3
  Eye/Optic nerve: Degeneration, optic nerve fiber (incidence): 1
  Eye/Optic nerve: Inflammation: retina (incidence): 1
Beagle dogs [6]; [17]
  D.R. ganglion: cerv., thoracic, lumbar: Degeneration: nerve fiber (incidence): 2
  D.R. ganglion: cerv., thoracic, lumbar: Inflammation (incidence): 2
  D.R. ganglion: cerv., thoracic, lumbar: Vacuolation; ganglion cell (incidence): 3
Beagle dogs [6]; Male 15 mg/kg/day (N=3), after 3 months of dosing
  Ophthalmologic finding: Normal (number of dogs): 3
Beagle dogs [6]; [18]
  Brain: Degeneration/necrosis; neuronal (incidence): 3
  Brain: Degeneration: nerve fiber (incidence): 3
  Brain: Gliosis (incidence): 3
  Brain: Inflammation: perivascular (incidence): 3
  Brain: Vacuolation: neuronal (incidence): 3
  Eye/Optic nerve: Degeneration, optic nerve fiber (incidence): 1
  Eye/Optic nerve: Inclusion: retina (incidence): 3
  Eye/Optic nerve: Inflammation: retina (incidence): 1
  Sciatic nerve: Degeneration: nerve fiber (incidence): 1
Beagle dogs [6]; [19]
  D.R. ganglion: cerv., thoracic, lumbar: Degeneration: nerve fiber (incidence): 3
  D.R. ganglion: cerv., thoracic, lumbar: Inflammation (incidence): 2
  D.R. ganglion: cerv., thoracic, lumbar: Vacuolation; ganglion cell (incidence): 3
  Spinal cord, cerv., thoracic, lumbar: Degeneration: nerve fiber (incidence): 2
Beagle dogs [6]; [20]
  Ophthalmologic finding: Chorioretinal scar (number of dogs): 2
  Ophthalmologic finding: Tepatum hyperreflectivity (number of dogs): 1
Beagle dogs [6]; [21]
  Ophthalmologic finding: Normal (number of dogs): 2
  Ophthalmologic finding: Retinal detachment (number of dogs): 2
  Ophthalmologic finding: Retinal hemorrhage (number of dogs): 3
  Ophthalmologic finding: Vitreal hemorrhage (number of dogs): 1
Beagle dogs [6]; decedent female, 30 mg/kg/day
  GLDH increase vs pretest: 2 fold
  WBC increase vs pretest: < 2 fold
  neutrophils increase vs pretest: 2 fold
Beagle dogs [6]; decedent female, 30 mg/kg/day, Day 84
  bile increase vs pretest: 5 fold
Beagle dogs [6]; [22]
  brain findings after recovery: extensive neuronal loss accompanied by marked astrogliosis
  reversibility of pathological lesions (except thymus and bone marrow): still present after the 5-week recovery period
Beagle dogs [6]; [23]
  ALT group mean elevation vs. pretest: ca. 2 fold
  GLDH group mean elevation vs. pretest: ca. 4 fold
Beagle dogs [6]; [24]
  platelet counts increase: 24–30%
  reticulocytes (% and total count) decrease: 42–50%
Beagle dogs [6]; dog, 3-month study
  NOEL: not established
Beagle dogs [6]; dog, 3-month, 15 and 30 mg/kg/day
  severity of lesions in the brain: dose-related and ranged from slight to moderate
Beagle dogs [6]; dog, 3-month, Week 6 examination
  ophthalmologic observations: No treatment-related ophthalmologic observations
Beagle dogs [6]; dog, 3-month, all treated groups
  gallbladder microscopic findings: pigment deposit (lamina propria) was noted in all animals in the treated groups
dogs; 14 mg/kg/day
  cardiovascular effect (telemetry): no effect
dogs; 47 mg/kg
  cardiovascular effect (telemetry): modest tachycarda with decrease in blood pressure
Rat [7]
  PLD: caused generalized PLD
Rat [7]; 1 month, 126 mg/kg/day
  nervous tissue pathology: minimal neuronal vacuolation in the DRG and brain stem
Rat [7]; 3 months, 100 mg/kg/day, unpublished results
  nervous tissue pathology (DRG, brain stem, spinal cord): minimal to slight neuronal vacuolation with eosinophilic deposits
[8]
  Ki: 12.5 nM
Guinea pig
  anxiolytic and anti-depressant efficacy: elicit effects indicative of anxiolytic and anti-depressant efficacy
  extracellular serotonin in the brain: increase extracellular serotonin in the brain
